These results are taken from ChEMBL document CHEMBL2331493, “Chemical tagging of a drug target using 5-sulfonyl tetrazole” (Bioorg Med Chem Lett, 2013).

Each structure is given as a SMILES string. Activity calls are given as the source filed them. The calls are words filed in the database; no cut-off is given here.

Experiment [1] deals with Peptidyl-prolyl cis-trans isomerase A (Homo sapiens) (UniProt P62937). Briefly: Binding affinity to cyclophilin A in human Jurkat cell lysates at 1.1 uM after 24 hrs by Western blot analysis. Background: Immunoblotting shows a protein as a band on a membrane.
Sequence of Peptidyl-prolyl cis-trans isomerase A (Homo sapiens) (P62937 whole entry, looked up): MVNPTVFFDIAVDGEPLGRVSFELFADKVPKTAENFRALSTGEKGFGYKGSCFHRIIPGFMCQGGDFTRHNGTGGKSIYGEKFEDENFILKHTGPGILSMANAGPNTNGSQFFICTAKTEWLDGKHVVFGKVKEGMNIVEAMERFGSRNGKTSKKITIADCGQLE
The target is the same in experiment [2]. The experiment can be described thus: Binding affinity to biotin-tagged cyclophilin A in human Jurkat cell lysates at 1.1 uM after 24 hrs by SDS-PAGE analysis. The essentials:
(§1)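 Biotinylated probe incubated with a lysate of Jurkat cells (human leukemia T cells). The lysate was then mixed with streptavidin beads to pull down proteins with affinity for the probe. Bead-captured proteins were resolved by SDS–PAGE, and protein bands were read out.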

Experiment [3] shares this target. Briefly: Binding affinity to cyclophilin A in human Jurkat cell lysates at 1.1 uM after 24 hrs by SDS-PAGE analysis in presence of cyclosporine A.
Experiment [4] has the same target. The experiment can be described thus: Binding affinity to cyclophilin A in human Jurkat cell lysates at 1.1 uM after 24 hrs by SDS-PAGE analysis. The essentials: as §1
Experiment [5] shares this target. Briefly: Binding affinity to cyclophilin A in human Jurkat cell lysates at 1.1 uM after 24 hrs by SDS-PAGE analysis in presence of N-ethylmaleimide.

Turning to `CC[C@@H]1NC(=O)[C@H]([C@H](O)[C@H](C)C/C=N\OCC(=O)NCCCC(=O)NCCCCNC(=O)CCSc2nnnn2CCCCCNC(=O)CCCC[C@@H]2SC[C@@H]3NC(=O)N[C@@H]32)N(C)C(=O)[C@H](C(C)C)N(C)C(=O)[C@H](CC(C)C)N(C)C(=O)[C@H](CC(C)C)N(C)C(=O)[C@@H](C)NC(=O)[C@H](C)NC(=O)[C@H](CC(C)C)N(C)C(=O)[C@H](C(C)C)NC(=O)[C@H](CC(C)C)N(C)C(=O)CN(C)C1=O`, the outcome in experiment [1] and in experiment [4] was Active. Moreover, the result in experiment [2] and in experiment [3] was inactive.
For the molecule `CC(C)(C)OC(=O)NCCCC(=O)NCCCCNC(=O)CCS(=O)(=O)c1nnnn1CCCCCNC(=O)CCCC[C@@H]1SC[C@@H]2NC(=O)N[C@@H]21`, in experiment [4], the result was inactive.
Regarding `CC(C)(C)OC(=O)NCCCC(=O)NCCCCNC(=O)CCSc1nnnn1CCCCCNC(=O)CCCC[C@@H]1SC[C@@H]2NC(=O)N[C@@H]21`, the result in experiment [4] was inactive.
Take `CC[C@@H]1NC(=O)[C@H]([C@H](O)[C@H](C)C/C=N\OCC(=O)NCCCC(=O)NCCCCNC(=O)CCS(=O)(=O)c2nnnn2CCCCCNC(=O)CCCC[C@@H]2SC[C@@H]3NC(=O)N[C@@H]32)N(C)C(=O)[C@H](C(C)C)N(C)C(=O)[C@H](CC(C)C)N(C)C(=O)[C@H](CC(C)C)N(C)C(=O)[C@@H](C)NC(=O)[C@H](C)NC(=O)[C@H](CC(C)C)N(C)C(=O)[C@H](C(C)C)NC(=O)[C@H](CC(C)C)N(C)C(=O)CN(C)C1=O`: the outcome in experiment [1], in experiment [5] and in experiment [4] was Active. The result in experiment [3] was inactive.
